pIC50: −log10 of the molar value. Blank lines part the entries; values can stand above or below the compound they belong to. Active and inactive are the calls of the source. No cut-off for these calls is given here.
What was measured:
Oryctolagus cuniculus [1] = species on record: Oryctolagus cuniculus; experiment: Inhibition of cap-independent HCV-IRES-induced translation in rabbit reticulocyte lysate at 500 nM after 1.5 hrs by luciferase reporter gene assay; type: functional
How it was run: (§1)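 Capped bicistronic reporter mRNA: cap-dependent firefly luciferase first cistron, HCV IRES-driven Renilla second cistron. Transcribed in vitro with SP6 from the BamHI-linearised plasmid. 200 ng RNA translated in rabbit reticulocyte lysate with 70 mM KCl, 2 mM DTT, RNasin and compound in DMSO (5% v/v final), 30 °C for 1.5 h. Dual luciferase readout. Duplicates, 4 independent assays, mean IC50 by curve fit.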

[2] = Antiproliferative activity against human Jurkat T cells after 72 hrs by MTT assay; type: functional, cell-based
How it was run: (§2)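 HeLa and SK-MEL2 grown in DMEM, Jurkat in RPMI 1640, each with 10% FBS and penicillin-streptomycin, at 37 °C and 5% CO2. Adherent cells seeded at 2000/well and left to recover overnight; Jurkat seeded at 5000/well with no recovery. Compound added in DMSO (0.1% final), then 72 h incubation and MTT readout.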

SK-MEL-2 [3] = experiment: Antiproliferative activity against human SK-MEL-2 cells up to 10^4 nM after 72 hrs by MTT assay in presence of 10% FBS; type: functional, cell-based; how it was run: as §2
HeLa [4] = experiment: Antiproliferative activity against human HeLa cells up to 500 nM after 72 hrs by MTT assay; type: functional, cell-based; how it was run: as §2
Jurkat [5] = experiment: Antiproliferative activity against human Jurkat T cells up to 10^4 nM after 72 hrs by MTT assay; type: functional, cell-based; how it was run: as §2
Oryctolagus cuniculus [6] = species on record: Oryctolagus cuniculus; experiment: Binding affinity to eIF4A1/2 in rabbit reticulocyte lysate assessed as cap-dependent translation at 500 nM after 1.5 hrs by dual luciferase reporter gene assay relative to control
How it was run: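 Rabbit reticulocyte lysate translating the cap-dependent/HCV IRES dual-luciferase mRNA, with compound at 500 nM in DMSO (5% v/v final), 30 °C for 1.5 h. Cap-dependent luciferase expressed as % translation relative to DMSO control.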

[7] = Binding affinity to eIF4A1/2 in rabbit reticulocyte lysate assessed as inhibition of cap-dependent translation after 1.5 hrs by dual luciferase reporter gene assay; design: species or system Oryctolagus cuniculus; how it was run: as §1
SK-MEL-2 [8] = experiment: Antiproliferative activity against human SK-MEL-2 cells after 72 hrs by MTT assay in presence of 10% FBS; type: functional, cell-based; details: SK-MEL-2, 72 h; how it was run: as §2
HeLa [9] = experiment: Antiproliferative activity against human HeLa cells after 72 hrs by MTT assay; type: functional, cell-based; how it was run: as §2
Jurkat [10] = experiment: Immunosuppressive activity in human Jurkat T cells assessed as inhibition of IL-2 transcription; type: functional, cell-based
Oryctolagus cuniculus [11] = species on record: Oryctolagus cuniculus; experiment: Binding affinity to eIF4A1/2 in rabbit reticulocyte lysate assessed as inhibition of cap-dependent translation up to 500 nM after 1.5 hrs by dual luciferase reporter gene assay; how it was run: as §1
[12] = Antiproliferative activity against BAEC assessed as DNA synthesis level after 24 hrs by thymidine incorporation assay; details: Bos taurus
How it was run: (§3)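 Cells kept at 37 °C, 5% CO2 with penicillin-streptomycin and 10% FBS. Adherent lines seeded at 2000 cells/well and left to recover overnight; Jurkat seeded at 5000 cells/well with no recovery period. Compound added in DMSO (0.1% final, vehicle-only control) at 0.001–100 nM over 10 wells. DNA synthesis read out after 24 h. Mean IC50 from at least 3 independent assays.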

[13] = Antiproliferative activity against human Jurkat T cells assessed as DNA synthesis level after 24 hrs by thymidine incorporation assay; type: functional, cell-based; how it was run: as §3
HaCaT = experiment: Antiproliferative activity against human HaCaT cells assessed as DNA synthesis level after 24 hrs by thymidine incorporation assay; type: functional, cell-based; how it was run: as §3
RKO = experiment: Antiproliferative activity against human RKO cells assessed as DNA synthesis level after 24 hrs by thymidine incorporation assay; type: functional, cell-based; how it was run: as §3
HeLa [14] = experiment: Antiproliferative activity against human HeLa cells assessed as DNA synthesis level after 24 hrs by thymidine incorporation assay; type: functional, cell-based; how it was run: as §3

Compound: COCCC/C=C/C(C)=C/[C@@H]1Cc2nc(cs2)CCCCC(=O)O[C@@H](C)C/C(C)=C/C#CC(=O)O1
inhibition (Oryctolagus cuniculus [1]): inactive | pIC50 [2]: < 5.00 | Activity (SK-MEL-2 [3]): inactive | Activity (HeLa [4]): inactive

Compound: CC(/C=C/C(C)=C/[C@@H]1Cc2nc(cs2)CCCCC(=O)O[C@@H](C)C/C(C)=C/C#CC(=O)O1)=C\CN1CCCC1
Activity (Jurkat [5]): inactive | Activity (SK-MEL-2 [3]): inactive | Activity (HeLa [4]): inactive

Compound: CC(/C=C/C(C)=C/[C@@H]1Cc2nc(cs2)CCCCC(=O)O[C@@H](C)C/C(C)=C/C=C/C(=O)O1)=C\CN(C)C
Activity (Oryctolagus cuniculus [6]): 80% | inhibition (Oryctolagus cuniculus [1]): inactive | pIC50 [7]: < 6.30 | pIC50 [2]: < 5.00 | pIC50 (SK-MEL-2 [8]): 6.02 | pIC50 (HeLa [9]): 6.07

Compound: CC(/C=C/CCCO)=C\[C@@H]1Cc2nc(cs2)[C@@H](C)C[C@@H](NC(=O)OC(C)(C)C)CC(=O)O[C@@H](C)C/C(C)=C/C=C\C(=O)O1
pIC50 (Jurkat [10]): < 6.00

inhibition (Oryctolagus cuniculus [1]): inactive | inhibition (Oryctolagus cuniculus [11]): inactive | pIC50 (SK-MEL-2 [8]): < 5.00
Compound: CC(Br)=C[C@@H]1Cc2nc(cs2)CCCCC(=O)O[C@@H](C)C/C(C)=C/C=C\C(=O)O1
pIC50 [2]: < 5.00 | Activity (HeLa [4]): inactive

inhibition (Oryctolagus cuniculus [1]): inactive | pIC50 [7]: < 6.30 | pIC50 (SK-MEL-2 [8]): < 5.30 | pIC50 (HeLa [9]): < 5.30
Compound: CC(/C=C/C=C/CO)=C\[C@@H]1Cc2nc(cs2)CCCCC(=O)O[C@@H](C)C/C(C)=C/C=C\C(=O)O1
pIC50 [2]: < 5.00

Compound: CC(/C=C/C(C)=C/[C@@H]1Cc2nc(cs2)[C@@H](C)C[C@@H](N)CC(=O)O[C@@H](C)C/C(C)=C/C=C\C(=O)O1)=C\CN(C)C [PATEAMINE A]
pIC50 (Jurkat [10]): 8.40 | pIC50 [12]: 9.30 | pIC50 [13]: 9.22 | pIC50 (HaCaT): 9.38 | pIC50 (RKO): 9.42 | pIC50 (HeLa [14]): 9.14

Compound: COCCC/C=C/C(C)=C/[C@@H]1Cc2nc(cs2)[C@@H](C)C[C@@H](NC(=O)OC(C)(C)C)CC(=O)O[C@@H](C)C/C(C)=C/C#CC(=O)O1
pIC50 (Jurkat [10]): 7.26 | pIC50 [12]: < 7.70 | pIC50 (HaCaT): < 7.00 | pIC50 (RKO): < 7.00 | pIC50 (HeLa [14]): < 7.00

Compound: CC(/C=C/C=C/CO)=C\[C@@H]1Cc2nc(cs2)CCCCC(=O)O[C@@H](C)C/C(C)=C/C#CC(=O)O1
inhibition (Oryctolagus cuniculus [1]): inactive | Activity (Jurkat [5]): inactive | Activity (SK-MEL-2 [3]): inactive | Activity (HeLa [4]): inactive

Compound: COCCC/C=C/C(C)=C/[C@@H]1Cc2nc(cs2)CCCCC(=O)O[C@@H](C)C/C(C)=C/C=C\C(=O)O1
inhibition (Oryctolagus cuniculus [1]): inactive | inhibition (Oryctolagus cuniculus [11]): inactive | Activity (Jurkat [5]): inactive | Activity (SK-MEL-2 [3]): inactive | Activity (HeLa [4]): inactive

Compound: CC(/C=C/CCCN(C)C)=C\[C@@H]1Cc2nc(cs2)[C@@H](C)C[C@@H](NC(=O)OC(C)(C)C)CC(=O)O[C@@H](C)C/C(C)=C/C=C\C(=O)O1
pIC50 (Jurkat [10]): 6.48 | pIC50 [12]: < 7.70 | pIC50 (HaCaT): < 7.00

Compound: C/C(Br)=C\[C@@H]1Cc2nc(cs2)CCCCC(=O)O[C@@H](C)C/C(C)=C/C#CC(=O)O1
inhibition (Oryctolagus cuniculus [1]): inactive | Activity (Jurkat [5]): inactive | Activity (SK-MEL-2 [3]): inactive | Activity (HeLa [4]): inactive
